Data on twelve compounds can be found in PubChem BioAssay.

The source made the active and inactive calls. Rule as the data show it, unless noted: active = inhibition above about 30%; inactive = the rest.

Assay [1] can be described thus: SK-BR-3 cell growth inhibitors, pilot screen, 24 h, human (AID 572;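 active = viability at or below 10% of carrier control in both of two separate runs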;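 also: compound exposure lasted between 18 and 24 h rather than exactly 24 h; 100% = carrier-treated control wells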). The settings on record: SK-BR-3 viability, CellTiter-Glo luminescence, at 10 µM, stronger effect = lower value.
Assay [2] in a line: HUVEC growth inhibition – cell-based, human, primary screen (AID 575;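 active = viability at or below 30% in both replicate assays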;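 also: 100% = median of untreated cell wells with 0.1% DMSO on each plate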). Particulars: HUVEC proliferation, CellTiter-Glo luminescence, 72 h; at 10 µM; stronger effect = lower value. A digest of the protocol:
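Test system: primary human umbilical vein endothelial cells; medium: endothelial basal medium with 2% FBS plus growth supplements; dosing: 10 µM compound only; times: 72 h treatment at 37 °C; signal: CTG luminescence; read-out: % viability relative to median vehicle-well signal on each plate; control set: vehicle and MePR control wells; plate: 384-well, collagen-coated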

Assay [3] is described as follows: growth inhibitors of H69AR lung tumor, primary screen, human, duplicate replicates (AID 580;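 active = viability at or under a set limit in both replicates, limit being median viability minus 3 SD, cut at about 48% in these data, passing the limit was not always enough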;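 also: 100% = mean luminescence of untreated wells and 0% = no signal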). Particulars: H69AR lung tumor cells viability, ATP luminescence, 72 h; at 10 µM; stronger effect = lower value.
The nature of assay [4]: reversal of MRP1-mediated doxorubicin resistance, pilot screen, H69AR cells, doxorubicin co-treatment (AID 601;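 active = viability loss from added drug above about 55%, and viability with drug at most 40%, in both replicates, limit read from the data, passing the limit was not always enough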). The settings on record: CellTiter-Glo, 72 h, at 10 µM; for differential viability (reversal): stronger effect = higher value.
A short description of assay [5]: 384-well plate pilot, post-Golgi transport modulator project, inhibition of yeast transport mutant growth (AID 636; in the data active = inhibition above about 31%). The settings on record: absorbance 615 nm, about 18 h, stronger effect = higher value.
A short description of assay [6]: growth suppression of yeast trafficking mutant, preliminary HTS, modulators of trafficking downstream of Golgi apparatus project, 1536-format plate, OD 615 nm (AID 637). The settings on record: yeast transport mutant growth, absorbance 615 nm, 18 h; stronger effect = higher value.
The mark [7] stands for this setting: H69AR cells + 2 uM doxorubicin, measured here: viability with 2 uM doxorubicin, stronger effect = lower value.
Setting [8] is: H69AR cells, compound alone cytotoxicity.

In general, viability refers to a read-out of living cells in per cent, often relative to untreated cells. By inhibition is commonly meant the relative decrease from the control value, in per cent. In the case of `Cc1nc2ccccc2c(=O)n1NC(=O)Nc1ccccc1`, the viability is 111% (inactive) in assay [1]; 95.1% (inactive) in assay [2]; 107% (inactive) in assay [3]; 96% in assay [4] (setting [7]); 107% in assay [4] (setting [8]). Moreover, the differential viability (reversal) in assay [4] (H69AR cells + 2 uM doxorubicin) was 10.6% (inactive). The inhibition in assay [5] is -1.2% (inactive); in assay [6], -1.82% (inactive).

`CC(=O)N1CCc2cc(S(=O)(=O)NCCC(=O)Nc3cc(C)cc(C)c3)ccc21`: the viability was 95% (inactive) in assay [1]; 104% (inactive) in assay [2]; 95.6% (inactive) in assay [3]; 95.3% in assay [4] (setting [7]); 95.6% in assay [4] (setting [8]). The differential viability (reversal) in assay [4] (H69AR cells + 2 uM doxorubicin) is 0.35% (inactive). For the same compound, the values for the inhibition in assay [5] and in assay [6] were -4.93% (inactive) and -4% (inactive), respectively.

For the compound `O=C(NCc1ccc2c(c1)OCO2)C1CCC(CNS(=O)(=O)c2ccccc2)CC1` (stereo unspecified), the viability in assay [1] is 92% (inactive); in assay [2], 78.9% (inactive); in assay [3], 92.2% (inactive); in assay [4] (setting [7]), 93.7%; in assay [4] (setting [8]), 92.2%. Further, in assay [4] (H69AR cells + 2 uM doxorubicin), the differential viability (reversal) was -1.49% (inactive). Moreover, the inhibition in assay [5] was 0.52% (inactive); in assay [6], 1.15% (inactive).

In the case of `O=C(Nc1ccc(N2CCCC2)cc1)c1cccc(F)c1`, the viability is 134% (inactive) in assay [1]; 51.7% (inactive) in assay [2]; 25.8% (active) in assay [3]; 50.3% in assay [4] (setting [7]); 25.8% in assay [4] (setting [8]). Moreover, in assay [4] (H69AR cells + 2 uM doxorubicin), the differential viability (reversal) was -24.6% (inactive). In addition, the inhibition is -0.78% (inactive) in assay [5] and -0.82% (inactive) in assay [6].

In the case of `Cc1cc(=O)oc2cc(OCC(=O)OCC(=O)N3CCc4ccccc43)ccc12`, the viability in assay [1] is 103% (inactive); in assay [2], 101% (inactive); in assay [3], 93.2% (inactive); in assay [4] (setting [7]), 95.3%; in assay [4] (setting [8]), 93.2%. Moreover, in assay [4] (H69AR cells + 2 uM doxorubicin), the differential viability (reversal) is -2.07% (inactive). Moreover, the inhibition in assay [5] is -8.38% (inactive); in assay [6], -4.55% (inactive).

Consider `CC(C)Oc1cc2oc(=O)c3c(c2cc1Cl)CCC3`, for which the viability in assay [1] is 66% (inactive); in assay [2] it was 99% (inactive); in assay [3] it was 98.2% (inactive); in assay [4] (setting [7]), 78.6%; in assay [4] (setting [8]), 98.2%. Besides, the differential viability (reversal) in assay [4] (H69AR cells + 2 uM doxorubicin) was 19.7% (inactive). Also, the inhibition in assay [5] is -7.4% (inactive); in assay [6], 0.97% (inactive).

For `C/C=C(\C)c1nnc(NC(=O)OCC)s1`, the viability is 94% (inactive) in assay [1]; 117% (inactive) in assay [2]; 96.4% (inactive) in assay [3]; 89.4% in assay [4] (setting [7]); 96.4% in assay [4] (setting [8]). The differential viability (reversal) in assay [4] (H69AR cells + 2 uM doxorubicin) was 6.96% (inactive). The inhibition in assay [5] was -2.84% (inactive); in assay [6], -0.91% (inactive).

In the case of `Cn1c(=O)[nH]c(=O)c2c1nc(N1CCc3ccccc3C1)n2CCSc1nc2ccccc2s1`, the viability in assay [1] is 72% (inactive); in assay [2], 79.5% (inactive); in assay [3] it was 75.2% (inactive); in assay [4] (setting [7]) it was 73.7%; in assay [4] (setting [8]) it was 75.2%. The differential viability (reversal) in assay [4] (H69AR cells + 2 uM doxorubicin) was 1.51% (inactive). The inhibition in assay [5] was -5.48% (inactive); in assay [6], 2.9% (inactive).

Take `Cc1cccc(NC(=O)c2cc(NC(=O)c3ccco3)ccc2Cl)n1`: the viability in assay [1] is 101% (inactive); in assay [2], 77.2% (inactive); in assay [3], 95.4% (inactive); in assay [4] (setting [7]), 95.3%; in assay [4] (setting [8]), 95.4%. The differential viability (reversal) in assay [4] (H69AR cells + 2 uM doxorubicin) is 0.16% (inactive). Moreover, the inhibition in assay [5] is -1.56% (inactive); in assay [6] it was 7.21% (inactive).

In the case of `CC(=O)Nc1c(O)[nH]c2ccccc12`, the viability in assay [1] is 105% (inactive); in assay [2] it was 102% (inactive); in assay [3], 93.6% (inactive); in assay [4] (setting [7]) it was 94.7%; in assay [4] (setting [8]) it was 93.6%. For the same compound, in assay [4] (H69AR cells + 2 uM doxorubicin), the differential viability (reversal) was -1.07% (inactive). In addition, the inhibition in assay [5] is -8.49% (inactive); in assay [6], 6.36% (inactive).

On to `Cc1nnc(SCc2nnc(-c3ccccc3Br)o2)n1-c1ccccc1`, for which the viability in assay [1] was 86% (inactive); in assay [2] it was 87.5% (inactive); in assay [3] it was 90.2% (inactive); in assay [4] (setting [7]), 93.6%; in assay [4] (setting [8]), 90.2%. Also, the differential viability (reversal) in assay [4] (H69AR cells + 2 uM doxorubicin) is -3.37% (inactive). Further, the inhibition in assay [5] is 0.41% (inactive); in assay [6], 0% (inactive).

With `c1ccc2c(SCc3cn4cccnc4n3)ncnc2c1`, the viability is 108% (inactive) in assay [1]; 99.9% (inactive) in assay [2]; 88.4% (inactive) in assay [3]; 78% in assay [4] (setting [7]); 88.4% in assay [4] (setting [8]). Besides, the differential viability (reversal) in assay [4] (H69AR cells + 2 uM doxorubicin) was 10.4% (inactive). For the same compound, the inhibition is -4.8% (inactive) in assay [5] and -3.82% (inactive) in assay [6].
